Results on three compounds are retold here after paper PMC4111141 (Bioorganic & medicinal chemistry letters, 2014).

The experiment concerns the target T1, Orco derived from Drosophila melanogaster (DmOrco) (Drosophila melanogaster, UniProt Q9VNB5).
T1 sequence (Q9VNB5 1-486): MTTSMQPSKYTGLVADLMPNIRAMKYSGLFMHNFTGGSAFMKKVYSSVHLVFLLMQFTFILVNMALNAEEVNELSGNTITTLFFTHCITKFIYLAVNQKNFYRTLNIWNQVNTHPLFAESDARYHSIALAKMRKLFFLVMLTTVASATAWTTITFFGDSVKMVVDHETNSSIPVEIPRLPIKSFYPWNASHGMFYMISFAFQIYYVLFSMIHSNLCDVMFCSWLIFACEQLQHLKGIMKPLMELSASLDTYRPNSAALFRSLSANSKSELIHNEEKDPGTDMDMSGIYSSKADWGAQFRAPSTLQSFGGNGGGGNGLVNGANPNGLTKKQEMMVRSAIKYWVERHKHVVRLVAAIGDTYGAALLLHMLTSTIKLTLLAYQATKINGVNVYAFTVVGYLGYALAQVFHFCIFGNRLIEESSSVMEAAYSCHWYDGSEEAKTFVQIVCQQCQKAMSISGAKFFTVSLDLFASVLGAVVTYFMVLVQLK
As to the kind of experiment: high-throughput calcium mobilization/imaging assay for Orco agonist activity. The format is cell-based. The settings on record: HEK293 cells stably expressing DmOrco; for % VUAA1 efficacy: maximum agonism of the compound, normalized to the activity of VUAA1; for EC50: mean result of 4 experiments, LA = Low agonism, agonism only at the highest concentration tested, no EC50 could be calculated. In a few lines:
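HEK293 cells stably expressing Drosophila melanogaster Orco, alone or in some cases with tuning OR subunits. Calcium mobilization/imaging read in high-throughput format across increasing test compound concentrations. EC50 and maximal agonism were taken from concentration-response curves. Maximal agonism was expressed as a percentage of reference agonist VUAA1 activity. Values are the mean of 4 experiments.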

Structures are written as SMILES.

The EC50 is the concentration needed to bring the measured effect to its halfway point. Turning to `CCc1ccc(NC(=O)CSc2nnc(-c3cccnc3)n2CC)cc1` [6a], the “% VUAA1 efficacy” value is 100% and the EC50 is 35.1 µM. Moreover, where the note is “listed as VUAA1”, the 50% effective concentration (EC50) is 35 µM.
In the case of `CCc1cccc(NC(=O)CSc2nnc(-c3cccnc3)n2CC)c1` [6b], the “Orco agonist activity (in words)” value was “completely abrogated activity” and the “% VUAA1 efficacy” value is reported as “No agonism”.
Take `CCn1c(SCC(=O)Nc2ccc(Br)cc2)nnc1-c1cccnc1` [6j]: the “% VUAA1 efficacy” value was “No agonism”.
